Measurements taken from ChEMBL document CHEMBL3352082, “Pyrazole derivatives as potent inhibitors of c-Jun N-terminal kinase: synthesis and SAR studies” (Bioorg Med Chem, 2014).

Columns and labels:
[1] = biological target: c-Jun N-terminal kinase, JNK (Homo sapiens, UniProt P45983+P53779+P45984); assay: Inhibition of JNK (unknown origin); assay type: protein assay
Rattus norvegicus [2] = assay: Antiinflammatory activity in po dosed rat paw edema model assessed as inhibition of carrageenan-induced paw edema administered 1 hr prior to carrageenan challenge measured after 2 hrs
Rattus norvegicus [3] = assay: Antiinflammatory activity in po dosed rat paw edema model assessed as inhibition of carrageenan-induced paw edema administered 1 hr prior to carrageenan challenge measured after 4 hrs
Rattus norvegicus [4] = assay: Antiinflammatory activity in po dosed rat paw edema model assessed as inhibition of carrageenan-induced paw edema administered 1 hr prior to carrageenan challenge measured after 1 hr
[5] = biological target: Mitogen-activated protein kinase 8 (Homo sapiens, UniProt P45983); assay: Inhibition of FLAG-tagged JNK-1 (unknown origin) transfected in African green monkey COS cells by SDS-PAGE analysis; assay type: cell-based
Mitogen-activated protein kinase 8, sequence (P45983 whole entry): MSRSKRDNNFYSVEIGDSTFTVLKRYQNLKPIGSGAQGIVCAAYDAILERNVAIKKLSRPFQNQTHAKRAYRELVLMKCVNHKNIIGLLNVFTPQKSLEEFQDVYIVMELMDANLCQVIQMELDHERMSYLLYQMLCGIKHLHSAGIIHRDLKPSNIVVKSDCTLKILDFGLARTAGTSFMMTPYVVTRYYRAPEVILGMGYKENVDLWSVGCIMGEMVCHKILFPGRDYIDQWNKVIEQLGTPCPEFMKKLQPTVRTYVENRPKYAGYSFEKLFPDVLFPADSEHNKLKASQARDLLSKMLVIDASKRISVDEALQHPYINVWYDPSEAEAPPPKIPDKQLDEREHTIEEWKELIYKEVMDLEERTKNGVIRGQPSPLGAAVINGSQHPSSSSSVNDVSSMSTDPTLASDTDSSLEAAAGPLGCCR
Procedure, shortened: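 COS cells transfected with FLAG-tagged JNK-1 and exposed to 0.5 M sorbitol for 30 min to activate JNK-1. FLAG-JNK immunoprecipitated with GST-ATF2 substrate, and the precipitate pretreated with compound and incubated in buffer B. Phosphorylated substrate separated by SDS–PAGE, visualized by autoradiography and quantified by Cerenkov counting through a kinase profiler service.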

Rattus norvegicus [6] = assay: Antiinflammatory activity in po dosed rat paw edema model assessed as inhibition of carrageenan-induced paw edema administered 1 hr prior to carrageenan challenge measured after 3 hrs
Rattus norvegicus [7] = assay: Antiinflammatory activity in po dosed rat paw edema model assessed as inhibition of carrageenan-induced paw edema […] measured after 3 hrs; assay type: functional
Procedure, shortened: (§1)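 Rats given test compounds as an oral suspension; 1 h later 1% carrageenan injected into the subplantar region of the right paw. Paw volume read by digital plethysmometer at 1, 2, 3 and 4 h. Reported as mean paw volume (mL) ± SEM with % inhibition; significance p <0.01 / p <0.05. Method after Winter et al.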

Rattus norvegicus [8] = assay: Antiinflammatory activity in po dosed rat paw edema model assessed as inhibition of carrageenan-induced paw edema […] measured after 4 hrs; assay type: functional; procedure, shortened: as §1
Rattus norvegicus [9] = assay: Antiinflammatory activity in po dosed rat paw edema model assessed as inhibition of carrageenan-induced paw edema […] measured after 1 hr; assay type: functional; procedure, shortened: as §1
Rattus norvegicus [10] = assay: Antiinflammatory activity in po dosed rat paw edema model assessed as inhibition of carrageenan-induced paw edema […] measured after 2 hrs; assay type: functional; procedure, shortened: as §1
Rattus norvegicus [11] = assay: Antiinflammatory activity in rat paw edema model assessed as inhibition of carrageenan-induced paw edema at 50 mg/kg, po administered 1 hr prior to carrageenan challenge measured after 4 hrs
Rattus norvegicus [12] = assay: Antiinflammatory activity in rat paw edema model assessed as inhibition of carrageenan-induced paw edema at 50 mg/kg, po administered 1 hr post carrageenan challenge measured after 2 hrs; assay type: functional; settings: in the assay text read “1 hr prior to carrageenan challenge” for “1 hr post carrageenan challenge”; procedure, shortened: as §1
Rattus norvegicus [13] = assay: Antiinflammatory activity in rat paw edema model assessed as inhibition of carrageenan-induced paw edema at 50 mg/kg, po administered 1 hr post carrageenan challenge measured after 3 hrs; assay type: functional; settings: in the assay text read “1 hr prior to carrageenan challenge” for “1 hr post carrageenan challenge”; procedure, shortened: as §1
Rattus norvegicus [14] = assay: Antiinflammatory activity in rat paw edema model assessed as inhibition of carrageenan-induced paw edema at 50 mg/kg, po administered 1 hr post carrageenan challenge measured after 1 hr; assay type: functional; settings: in the assay text read “1 hr prior to carrageenan challenge” for “1 hr post carrageenan challenge”; procedure, shortened: as §1

IC50 [5]	Compound	inhibition (INH) (Rattus norvegicus [2])	inhibition (INH) (Rattus norvegicus [3])	inhibition (INH) (Rattus norvegicus [4])	inhibition (INH) (Rattus norvegicus [6])	other results
	c1ccc2c(-c3ccncc3)n[nH]c2c1					pIC50 [1]: 5.8
9.6 µM	O=C(Nc1ccccc1)c1cc(-c2ccccc2)[nH]n1	35.02%	30.58%	32.48%	45.64%	
6.2 µM	O=C(Nc1cc(Cl)ccc1Cl)c1cc(-c2ccccc2)[nH]n1	40.16%	18.9%	31.02%	45.47%	
9.8 µM	O=C(Nc1ccc([N+](=O)[O-])cc1)c1cc(-c2ccccc2)[nH]n1	94.31%	68.7%	89.24%	92.56%	
8.1 µM	COc1ccc(NC(=O)c2cc(-c3ccccc3)[nH]n2)cc1	79.54%	66.44%	33.3%	81.08%	
	O=C(Nc1ccc(O)cc1)c1cc(-c2ccccc2)[nH]n1	43.24%	16.64%	22.11%	23.28%	
5.9 µM	O=C(Nc1ccc(Br)cc1)c1cc(-c2ccccc2)[nH]n1	46.31%	38.22%	42.16%	51.4%	
3.1 µM	O=C(Nc1ccc(Cl)c(F)c1)c1cc(-c2ccccc2)[nH]n1	72.7%	64.22%	68.81%	90.54%	
11.9 µM	Cc1cc(C)c(NC(=O)c2cc(-c3ccccc3)[nH]n2)c(C)c1	45.6%	26.8%	53.65%	44.24%	
6.9 µM	CC(=O)c1cccc(NC(=O)c2cc(-c3ccccc3)[nH]n2)c1	56.7%	56.8%	41.3%	74.32%	
9.1 µM	O=C(NCc1ccccc1)c1cc(-c2ccccc2)[nH]n1	53.4%	25.66%	35.48%	48.64%	
5.8 µM	O=C(NCc1ccc(Cl)c(Cl)c1)c1cc(-c2ccccc2)[nH]n1	44.31%	10.11%	45.16%	27.02%	
2.9 µM	O=C(NCc1ccc(F)cc1)c1cc(-c2ccccc2)[nH]n1	70.27%	54.66%	67.86%	75.27%	
6.1 µM	COc1ccc(CNC(=O)c2cc(-c3ccccc3)[nH]n2)cc1	39.77%	16.46%	41.93%	32.43%	
5.8 µM	COc1ccc(CNC(=O)c2cc(-c3ccccc3)[nH]n2)cc1OC	46.59%	24.8%	54.83%	43.24%	
2.8 µM	O=C(NCc1ccco1)c1cc(-c2ccccc2)[nH]n1	81.81%	66.33%	73.11%	91.89%	
3.2 µM	COc1ccc(-c2cc(NC(=O)c3cc(-c4ccccc4)[nH]n3)no2)cc1	72.72%	71.66%	68.81%	90.54%	
	CC(C)(C)c1cc(NC(=O)c2cc(-c3ccccc3)[nH]n2)no1	70.6%	41.7%	68.6%	52.8%	
2.9 µM	O=C(Nc1ccc2[nH]c(S)nc2c1)c1cc(-c2ccccc2)[nH]n1	95.45%	74.15%	94.62%	91.62%	
6.8 µM	O=C(Nc1nccs1)c1cc(-c2ccccc2)[nH]n1	51.06%	31.4%	45.31%	54.65%	
6.2 µM	O=C(NC1CC1)c1cc(-c2ccccc2)[nH]n1	85.22%	55.87%	69.89%	88.13%	
	CC(NC(=O)c1cc(-c2ccccc2)[nH]n1)c1cccc2ccccc12 (configuration not stated)					inhibition (INH) (Rattus norvegicus [7]): 74.32%; inhibition (INH) (Rattus norvegicus [8]): 50.64%; inhibition (INH) (Rattus norvegicus [9]): 61.29%; inhibition (INH) (Rattus norvegicus [10]): 73.86%
8.9 µM	O=C(Nc1ccccn1)c1cc(-c2ccccc2)[nH]n1	79.54%	64.26%	33.3%	81.08%	
	O=C(O)Cc1ccccc1Nc1c(Cl)cccc1Cl [DICLOFENAC SODIUM]					inhibition in vivo at 50 mg/kg (Rattus norvegicus [11]): 51%; inhibition in vivo at 50 mg/kg (Rattus norvegicus [12]): 36%; inhibition in vivo at 50 mg/kg (Rattus norvegicus [13]): 47%; inhibition in vivo at 50 mg/kg (Rattus norvegicus [14]): 23%
